Assay results of several laboratories.
Compare with care: the assays were run in different laboratories.
Target: Dual specificity protein kinase CLK3 (CLK3, Homo sapiens, UniProt P49761)
Technique: competition with immobilised ligand

Structure (SMILES)	assay	conditions	remaining binding [%]
O=C(c1ccc(Nc2nccc(-c3cc4ccccc4s3)n2)cc1)N1CCC(N2CCCC2)CC1	binding	1 µM	73
CNC(=O)[C@@H]1CC[C@@H](n2c(-c3ccc4cnccc4c3)nc3ccc(C(=O)NCc4cccc(C(N)=O)c4)cc32)C1	binding	1 µM	100
CN(C(=O)c1ccccc1)c1cc(N(C)c2ccc3c(c2)CCc2ccc(C(=O)NCCN4CCOCC4)cc2C3=O)ccc1F	cell-free assay	1 µM	100
COc1cc(Nc2nccc(-c3cnn4nc(OC)ccc34)n2)cc(C(F)(F)F)c1	binding	1 µM	92
O=C(c1ccc(Nc2ncc(Cl)c(-c3ccc(Cl)s3)n2)cc1)N1CCC(N2CCCC2)CC1	binding	1 µM	15
CCN1CCN(Cc2ccc(C(=O)Nc3ccc(C)c(Oc4ccc5c(c4)CC(=O)N5)c3)cc2C(F)(F)F)CC1	binding	1 µM	100
Nc1c(C(=O)NCc2ccc(C(=O)NCCCC3CCCCC3)cc2)cnn1-c1ccccc1	cell-free assay	0.1 µM	95
O=C(c1ccc(Nc2ncc(Cl)c(-c3cc4ccccc4s3)n2)cc1)N1CCC(N2CCCC2)CC1	binding	1 µM	7.4
O=C(Nc1c[nH]nc1C(=O)NC1CCNCC1)c1cc(F)cc(F)c1	binding	1 µM	100
c1cncc(-c2cccc(Nc3nccc(NC4CCCCC4)n3)c2)c1	binding	10 µM	57
CO[C@@H](C)c1c(Nc2ccc([C@@H](N(C)C(=O)C3CCS(=O)(=O)CC3)C(F)(F)F)cc2)cnc2cc(Cl)nn12	cell-free assay	1 µM	87
Nc1ncc2c(n1)-c1c([nH]c3ccc(C#CC4CC4)cc13)CCCC2	binding	1 µM	96
CCOC(=O)c1cc2cc(-c3cc(C(=O)NCc4ccc(C(=O)O)cc4)nn3C)ccc2[nH]1	cell-free assay	0.1 µM	83
C[C@@H](c1ccc(-n2cnc3c(N)ncnc32)cc1)N1CCc2nn(C)c(Cc3ccccc3)c2C1=O	binding	0.1 µM	71
